Assays:
[1] = test system: K562; test: Cytotoxicity against human K562 cells after 48 hrs by SRB assay; format: functional; details: K562, 48 h; for CC50: read-out: LC50 (the source's name)
Method in brief: (§1)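 Cells grown in RPMI 1640 with 10% FBS and penicillin/streptomycin at 37 °C and 5% CO₂, trypsinized, then seeded at 5 × 10³/well. After 18 h drug-free attachment, samples in DMSO/EtOH/PBS (0.5:0.5:99) were added for 48 h continuous exposure. Cells were fixed with cold TCA (1 h, 4 °C) and stained with SRB (10 min). Tris-solubilized stain read at 490 nm. Triplicate wells, mean ± SD; GI₅₀ derived.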

[2] = test system: DU-145; test: Cytotoxicity against human DU145 cells after 48 hrs by SRB assay; format: functional, cell-based; details: Homo sapiens, DU-145, 48 h; for CC50: read-out: LC50 (the source's name); method in brief: as §1
[3] = Cytotoxicity against human IGROV-ET cells after 48 hrs by SRB assay; format: functional; details: for CC50: read-out: LC50 (the source's name); method in brief: as §1
[4] = test system: HT-29; test: Cytotoxicity against human HT29 cells after 48 hrs by SRB assay; format: functional, cell-based; details: Homo sapiens, HT-29, 48 h; for CC50: read-out: LC50 (the source's name); method in brief: as §1
[5] = test system: PANC-1; test: Cytotoxicity against human PANC1 cells after 48 hrs by SRB assay; format: functional; details: PANC-1, 48 h; for CC50: read-out: LC50 (the source's name); method in brief: as §1
[6] = test system: LNCaP; test: Cytotoxicity against human LNcaP cells after 48 hrs by SRB assay; format: functional; details: for CC50: read-out: LC50 (the source's name); method in brief: as §1
[7] = test system: LoVo; test: Cytotoxicity against human doxorubicin resistant LoVo cells after 48 hrs by SRB assay; format: functional; details: for CC50: read-out: LC50 (the source's name); method in brief: as §1
[8] = test system: A549; test: Cytotoxicity against human A549 cells after 48 hrs by SRB assay; format: functional, cell-based; details: Homo sapiens, A549, 48 h; for GI50: read-out: GI50; method in brief: as §1
[9] = Cytotoxicity against human IGROV cells after 48 hrs by SRB assay; format: functional; details: for CC50: read-out: LC50 (the source's name); method in brief: as §1
[10] = test system: LoVo; test: Cytotoxicity against human LoVo cells after 48 hrs by SRB assay; format: functional; details: for CC50: read-out: LC50 (the source's name)
[11] = test system: SK-MEL-28; test: Cytotoxicity against human SK-MEL-28 cells after 48 hrs by SRB assay; format: functional, cell-based; details: Homo sapiens, SK-MEL-28, 48 h; for CC50: read-out: LC50 (the source's name); for GI50: read-out: GI50; method in brief: as §1
[12] = Cytotoxicity against human HeLa-APL cells after 48 hrs by SRB assay; format: functional; method in brief: as §1
[13] = test system: HeLa; test: Cytotoxicity against human HeLa cells after 48 hrs by SRB assay; format: functional; details: read-out: LC50 (the source's name); method in brief: as §1

| Structure (SMILES) | CC50 [1] [nM] | CC50 [2] [nM] | CC50 [3] [nM] | CC50 [4] [nM] | GI50 [5] [nM] | TGI [5] [nM] | CC50 [5] [nM] | GI50 [6] [nM] | TGI [6] [nM] | CC50 [6] [nM] | CC50 [7] [nM] | LC50 [8] [nM] | CC50 [9] [nM] | CC50 [10] [nM] | CC50 [11] [nM] | GI50 ([3]; read-out: GI50) [nM] | GI50 [4] [nM] | TGI [4] [nM] | GI50 [10] [nM] | TGI [10] [nM] | also measured |
| --- | --- | --- | --- | --- | --- | --- | --- | --- | --- | --- | --- | --- | --- | --- | --- | --- | --- | --- | --- | --- | --- |
| C/C=C1\NC(=O)[C@H](Cc2ccccc2)NC(=O)[C@@H](C(C)C)NC(=O)[C@@H]([C@H](C)CC)NC(=O)[C@H](NC(=O)[C@H](NC(=O)[C@H](CCCN)NC(=O)[C@H]2CCCN2C(=O)[C@H](NC(=O)CCCC(C)C)C(C)C)[C@H](C)CC)[C@H](C)OC(=O)[C@H](C(C)C)NC1=O | 3540 | 22300 | 6210 | 7470 | 2920 | 2660 | 2450 | 9850 | 9970 | 8890 | 5840 | 2870 | 6040 | 4320 | 2500 | – | – | – | – | – | GI50 [1]: 3480 nM; TGI [1]: 3510 nM |
| C/C=C1\NC(=O)[C@H](Cc2ccccc2)NC(=O)[C@@H](C(C)C)NC(=O)[C@@H]([C@H](C)CC)NC(=O)[C@H](NC(=O)[C@H](NC(=O)[C@H](CCC(=O)O)NC(=O)[C@H]2CCCN2C(=O)[C@H](NC(=O)[C@@H](NC(=O)[C@@H](NC(=O)[C@H](NC(=O)CCCC(C)C)C(C)C)[C@@H](C)O)C(C)C)C(C)C)[C@H](C)CC)[C@H](C)OC(=O)[C@H](C(C)C)NC1=O | 2900 | 10200 | 3540 | 4000 | 2500 | 2540 | 2600 | 1880 | 3130 | 4360 | 3590 | 22600 | 3200 | 1350 | 1980 | 3540 | 2670 | 3260 | 785 | 692 | GI50 [1]: 3320 nM; TGI [1]: 4200 nM; TGI [3]: 3530 nM; TGI [8]: 8950 nM; GI50 [8]: 1090 nM; TGI [9]: 2530 nM; GI50 ([9]; read-out: GI50): 1950 nM; TGI [11]: 4980 nM; GI50 [11]: 5890 nM |
| C/C=C1\NC(=O)[C@H](Cc2ccccc2)NC(=O)[C@@H](C(C)C)NC(=O)[C@@H]([C@H](C)CC)NC(=O)[C@H](NC(=O)[C@H](NC(=O)[C@H](CCCN)NC(=O)[C@H]2CCCN2C(=O)[C@H](NC(=O)[C@@H](NC(=O)[C@@H](NC(=O)[C@@H](NC(=O)CCCC(C)C)C(C)C)[C@@H](C)O)C(C)C)C(C)C)[C@H](C)CC)[C@H](C)OC(=O)[C@H](C(C)C)NC1=O | 153 | 842 | 527 | 501 | 1510 | 1560 | 1590 | 853 | 911 | 967 | 2880 | 1040 | 668 | 2090 | 1060 | 2890 | 635 | 728 | 1300 | 3250 | GI50 [12]: 1040 nM; LC50 (concentration giving 50% net cell kill) [12]: 969 nM; TGI [12]: 1510 nM; GI50 [2]: 771 nM; GI50 ([2]; read-out: GI50): 549 nM; GI50 [3]: 529 nM; CC50 [13]: 1020 nM; GI50 [7]: 1760 nM; TGI [7]: 2250 nM; TGI [8]: 1180 nM; GI50 [8]: 1330 nM; TGI [11]: 1030 nM; GI50 [11]: 1000 nM |
| C/C=C1\NC(=O)[C@H](Cc2ccccc2)NC(=O)[C@@H](C(C)C)NC(=O)[C@@H]([C@H](C)CC)NC(=O)[C@H](NC(=O)[C@H](NC(=O)[C@H](CCCN)NC(=O)[C@H]2CCCN2C(=O)[C@H](NC(=O)[C@@H](NC(=O)[C@@H](NC(=O)[C@@H](CC(C)C)NC(=O)CCCC(C)C)[C@@H](C)O)C(C)C)C(C)C)[C@H](C)CC)[C@H](C)OC(=O)[C@H](C(C)C)NC1=O | 2180 | 889 | 365 | 509 | 2910 | 5210 | 2790 | 1790 | 2550 | 1130 | 3370 | 1080 | 5640 | 856 | 1060 | 1310 | 661 | 728 | 608 | 842 | GI50 [12]: 1000 nM; LC50 (concentration giving 50% net cell kill) [12]: 948 nM; TGI [12]: 1460 nM; GI50 [1]: 2720 nM; TGI [1]: 2430 nM; TGI [2]: 1070 nM; GI50 ([2]; read-out: GI50): 1340 nM; GI50 [3]: 298 nM; CC50 [13]: 955 nM; GI50 [7]: 325 nM; TGI [7]: 329 nM; GI50 [9]: 845 nM; GI50 ([9]; read-out: GI50): 1050 nM; TGI [11]: 1070 nM; GI50 [11]: 1090 nM |
| C/C=C1\NC(=O)[C@H](Cc2ccccc2)NC(=O)[C@@H](C(C)C)NC(=O)[C@@H]([C@@H](C)CC)NC(=O)[C@H](NC(=O)[C@H](NC(=O)[C@H](CCCN)NC(=O)[C@H]2CCCN2C(=O)[C@H](NC(=O)[C@@H](NC(=O)[C@@H](NC(=O)[C@H](NC(=O)CCCC(C)C)[C@@H](C)O)[C@@H](C)O)C(C)C)C(C)C)[C@@H](C)CC)[C@@H](C)OC(=O)[C@H](C(C)C)NC1=O | 2370 | 9290 | 257 | 575 | 3910 | 5260 | 2810 | 1950 | 2580 | 1140 | 331 | 1030 | 582 | 896 | 1100 | 1000 | 1060 | 886 | 367 | 727 | GI50 [12]: 1040 nM; LC50 (concentration giving 50% net cell kill) [12]: 977 nM; TGI [12]: 1520 nM; TGI [2]: 1150 nM; GI50 ([2]; read-out: GI50): 1470 nM; GI50 [3]: 231 nM; CC50 [13]: 1020 nM; GI50 [7]: 325 nM; TGI [7]: 327 nM; TGI [8]: 1260 nM; GI50 [8]: 1550 nM; GI50 [9]: 909 nM; GI50 ([9]; read-out: GI50): 1170 nM; TGI [11]: 1160 nM; GI50 [11]: 1220 nM |
